# KCNK3 inh = human KCNK3 channel inhibitors, primary screen, CHO cells, FluxOR thallium flux, B-score; Potassium channel subfamily K member 3 (Homo sapiens), O14649; FluxOR fluorescence; hits give low values; B-score at 10 µM; 0.84% of 340,000 active;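 active = B-score under library mean minus 4 SD, starting fluorescence ratio at most library mean plus 5 SD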;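 note: more negative B-score means stronger inhibition of thallium flux through KCNK3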
# Kir21 inh = inhibitors of mouse Kir2.1 inward-rectifier potassium channel. Inward rectifier potassium channel 2 (Mus musculus), P35561. HEK293-Kir2.1, FluxOR thallium flux fluorescence; hits give low values. B-score at 10 µM. 0.85% of 310,000 active;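 active = fluorescence ratio B-score at or below minus 3 SD of library scores, with starting-brightness B-score within 2 SD, cut at about -4.2 in these data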;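 note: channel flux triggered by added potassium and thallium sulfate stimulus; B-score of peak minus minimum fluorescence over baseline after thallium stimulus; more negative B-score means stronger Kir2.1 block with less thallium influx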
# Target sequence (P35561 whole entry, looked up): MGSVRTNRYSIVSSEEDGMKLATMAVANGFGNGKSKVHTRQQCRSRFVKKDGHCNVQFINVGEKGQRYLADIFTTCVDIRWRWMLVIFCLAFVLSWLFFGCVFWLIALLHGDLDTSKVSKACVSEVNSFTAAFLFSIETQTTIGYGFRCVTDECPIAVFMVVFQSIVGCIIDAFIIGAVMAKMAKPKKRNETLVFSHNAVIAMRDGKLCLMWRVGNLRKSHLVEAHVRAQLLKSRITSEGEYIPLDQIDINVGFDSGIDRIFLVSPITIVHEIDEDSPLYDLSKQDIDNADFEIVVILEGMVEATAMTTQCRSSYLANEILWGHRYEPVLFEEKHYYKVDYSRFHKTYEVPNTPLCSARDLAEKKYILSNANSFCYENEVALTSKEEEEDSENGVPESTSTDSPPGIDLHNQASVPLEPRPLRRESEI
# KCNQ1 act = potentiators or activators of KCNQ1 channel, primary screen, cell-based, thallium flux, high-throughput; CHO-K1 KCNQ1, thallium flux FluxOR fluorescence; hits give high values; B-score at 10 µM; 0.35% of 310,000 active;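 active = fluorescence ratio B-score, a plate-corrected score, at least three library SD, with initial intensity B-score within 5 SD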
#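 Assay system: CHO-K1 cells stably expressing KCNQ1; Medium: assay buffer with matched DMSO; Also added: K+/Tl+ depolarizing stimulus; Dosing: single dose; Timing: dye 90 min, compound 20 min, room temperature; Measured by: kinetic FluxOR thallium fluorescence, 10-s 1-Hz baseline, 110-s post-stimulus read; Read-out: peak-minus-minimum fluorescence over initial fluorescence, negative-control normalized, B-scored.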
# KCNQ1 block = inhibitors of human KCNQ1 channel, primary screen, cell-based, thallium flux, high-throughput. Potassium voltage-gated channel subfamily KQT member 1 (Homo sapiens), P51787. CHO-K1 KCNQ1, FluxOR thallium flux fluorescence; hits give high values. B-score at 10 µM. 1.3% of 310,000 active. AID 2642, 2010;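 active = compounds whose thallium flux B-score, printed positive for inhibition, exceeds three library SD while starting fluorescence stays within three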;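 note: channel opened by potassium depolarization with thallium stimulus after 20 min compound exposure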
# KCNK9 block = KCNK9 potassium channel inhibitors, primary screen, HEK293 cells, thallium flux. Potassium channel subfamily K member 9 (Homo sapiens), Q9NPC2. B-score at 10 µM. 1.2% of 310,000 active. FluxOR thallium flux fluorescence; hits give low values;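 active = ratio B-score over 3 SD below the library mean, with starting fluorescence within 5 SD of its mean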;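 note: negative B-score means less thallium flux so channel inhibition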
# hERG protect = hERG rescue from dofetilide block, primary screen, cell-based, CHO-hERG, FluxOR thallium flux, dofetilide IC70; activation (rescue from dofetilide block), less the hit threshold, % at 10 µM; AID 1511, 2009; Voltage-gated inwardly rectifying potassium channel KCNH2 (Homo sapiens), Q12809; dofetilide IC70 present; 0.51% of 310,000 active;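 active = activation above the mean of controls blocked by dofetilide plus 5 SD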;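 note: thallium influx through hERG after potassium depolarization seen as dye fluorescence rise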
# KCNK9 block conf = KCNK9 potassium channel inhibitors, confirmation, HEK293 cells, thallium flux, duplicate; shares compounds with KCNK9 block; FluxOR thallium flux fluorescence; inhibition, % at 10 µM; 43% of 4,900 active; AID 492992, 2010;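 active = thallium signal inhibited by more than 5 SD of the compound-free buffer control wells, on both duplicate plates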;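 note: 0% = assay buffer control wells without compound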
# Kir21 sel = mouse Kir2.1 channel inhibition, confirmation, selectivity assay for KCNK9 modulator project, cell-based, HEK293, thallium flux; 4% of 4,900 active; Kir2.1 cells, FluxOR thallium flux fluorescence; inhibition, % at 10 µM; shares compounds with KCNK9 block;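 active = thallium signal drop more than 5 SD beyond the mean of the no-compound control wells, seen in both duplicate plates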;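 note: signal is fluorescence rise after thallium addition divided by baseline fluorescence; plate controls were assay buffer only for no effect and full block by chlorpromazine control for full effect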
# HEK293 Tl ctr = thallium flux in non-induced HEK293 cells, confirmation, counter-screen for KCNK9 inhibitor project, cell-based, second counter screen, non-induced KCNK9-HEK293; shares compounds with KCNK9 block; FluxOR thallium flux; inhibition, % at 10 µM; 40% of 4,900 active; AID 492997, 2010;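 active = thallium signal drop beyond 5 SD of the untreated control mean, on both duplicate plates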;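 note: plate controls were buffer only IC0 wells for no effect and SID17386958 at its maximal inhibitory level for full effect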
# The depositor's hits bear a star; i = inactive; nt = not tested or not shown. This is a sample that favours compounds with a hit; in the whole collection about 3.7% have one here.
SMILES,KCNK3 inh,Kir21 inh,KCNQ1 act,KCNQ1 block,KCNK9 block,hERG protect,KCNK9 block conf,Kir21 sel,HEK293 Tl ctr
CC(=O)c1cccc(N(CC(=O)Nc2ccc(S(=O)(=O)N3CCOCC3)cc2)S(C)(=O)=O)c1,i,2.9,i,i,i,-7,nt,nt,nt
COC(=O)c1[nH]c2c(c1C)C(=O)CC(c1cc(OC)c(OC)c(OC)c1)C2 (stereo not drawn),i,-1.8,i,i,i,-6,nt,nt,nt
COc1cccc(-c2c(C(=O)N/N=C/c3ccoc3)nnn2-c2nonc2N)c1,i,-0.05,i,i,i,-5,nt,nt,nt
COc1ccc(-c2oc(NC(C)=O)c(C#N)c2-c2ccc(OC)cc2)cc1,i,-2.4,i,i,i,-8,nt,nt,nt
CCCCN1C(=O)C(=O)N(CC(=O)Nc2ccc(OC(F)(F)F)cc2)C1=O,i,nt,nt,nt,nt,nt,nt,nt,nt
Cc1cccc(NC(=S)N/N=C2/CCCCc3ccccc32)c1,i,1.2,i,i,i,5.8*,i,i,i
CCOc1cc(/C=N/N=C2/NC(=O)C(CC(=O)O)S2)ccc1OCc1ccc(Cl)cc1Cl (stereo not drawn),i,-2.1,i,i,i,-5,i,i,i
CC(C(=O)N1CCCc2ccccc21)N1CCN(S(=O)(=O)c2ccccc2F)CC1 (stereo not drawn),i,0.01,i,i,i,-11,i,i,i
O=C(Nc1cccc(-c2nnc(-c3ccccc3)o2)c1)c1ccc(Br)o1,i,0.05,i,i,-20*,-2,44%*,i,i
COc1cc(NC(=O)c2ccc(F)cc2)c(OC)cc1NC(=O)CN1CCOCC1,i,0,i,i,i,-7,nt,nt,nt
O=C(NCc1ccccc1)/C(=C/c1ccc(OC(F)F)cc1)c1ccccc1,i,0.29,i,i,-11*,-7,40%*,i,50%*
COc1ccc(NC(=O)COC(=O)c2cccn2C)cc1S(=O)(=O)N1CCCCC1,i,nt,nt,nt,nt,nt,nt,nt,nt
COc1cccc(Nc2nc(-c3ccc4c(c3)OCCO4)cs2)c1,i,-0.06,i,i,i,-8,i,i,i
CCN1/C(=C/c2ccc3ccccc3[n+]2CCCS(=O)(=O)[O-])C=Cc2cc(C)ccc21,i,-0.06,i,i,i,-6,nt,nt,nt
CN(C(=O)Nc1cnccc1C(F)(F)F)C1CCCCC1,i,-0.05,i,i,i,-9,nt,nt,nt
CCN(CC)c1nc2ccccc2nc1C(C#N)C(=O)NCCc1ccccc1 (stereo not drawn),i,-0.59,i,i,i,-16,nt,nt,nt
COc1ccc2c(c1)CCc1cn3nc(C)cc3nc1-2,i,1.5,i,i,i,-15,i,i,i
CCC1(O)CCCC2C3CCC4CC(=O)CCC4(C)C3C(=O)CC21C (stereo not drawn),i,nt,nt,nt,nt,nt,nt,nt,nt
